As a reminder, the inhibition is how much of the control response was suppressed.

Drawing on ChEMBL document CHEMBL3593222, “6-Phenoxy-2-phenylbenzoxazoles, novel inhibitors of receptor for advanced glycation end products (RAGE)” (Bioorg Med Chem, 2015), this text covers inhibition, Activity and viability for 42 compounds.

Activity calls are given as the source filed them. The rule behind the calls is not given here.

The target in data set [1] is Advanced glycosylation end product-specific receptor (Homo sapiens) (UniProt Q15109). As to the kind of experiment: Inhibition of human RAGE-amyloid beta-42 interaction at 4 uM preincubated for 30 mins measured after 1 hr by FRET assay relative to control. Put shortly: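 Biotinylated human RAGE (2.5 µg) was premixed with 200 ng Cy3-streptavidin in PBS for 30 min at rt. Aβ42-FITC (50 µL of 40 nM) and compound (50 µL of 4 µM) were then added, in 200 µL final volume with 0.1% DMSO. Fluorescence was read 1 h later. FRET efficiency was computed from donor emission with and without acceptor, and percent inhibition was taken against vehicle. Triplicate.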
Chain of Advanced glycosylation end product-specific receptor (Homo sapiens) (Q15109 whole entry): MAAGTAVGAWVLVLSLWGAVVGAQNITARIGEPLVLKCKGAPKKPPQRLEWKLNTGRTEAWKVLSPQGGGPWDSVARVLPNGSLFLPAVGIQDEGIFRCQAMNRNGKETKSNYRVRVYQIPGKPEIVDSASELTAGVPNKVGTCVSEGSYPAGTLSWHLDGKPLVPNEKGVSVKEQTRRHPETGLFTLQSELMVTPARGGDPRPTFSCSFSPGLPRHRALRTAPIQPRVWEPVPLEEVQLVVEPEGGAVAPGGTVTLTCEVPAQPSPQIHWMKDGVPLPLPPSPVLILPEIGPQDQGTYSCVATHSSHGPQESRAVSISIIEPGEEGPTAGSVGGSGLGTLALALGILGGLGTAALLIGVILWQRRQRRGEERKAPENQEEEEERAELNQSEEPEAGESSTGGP

In a further data set the test system is HT-22. As to the kind of experiment: (§1) Cytotoxicity against mouse HT22 cells assessed as cell viability at 10 uM after 18 hrs by MTT assay. It counts as cell-based. The note with it: ht-22, 18 h, 10 µM. The method in brief:
(§2)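 HT22 cells were grown in DMEM with 10% FBS and penicillin/streptomycin at 37 °C in 5% CO2, and seeded at 5000 cells/well. Next day they were exposed to 10 µM compound for 18 h. MTT was then added for 3 h, formazan dissolved in acidic 2-propanol, and OD read at 570 nm. Viability is blank-corrected absorbance relative to control. Run in triplicate.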
A general note: Tetrazolium assays rely on reduction of a dye to a coloured formazan, in cell work by metabolically active cells.

Data set [2] is described as follows: as §1. Type of data set: cell-based, HT-22. The note with it: HT22 cells, read-out: Activity. The method in brief: as §2

In data set [1], `CCOC(=O)N1CCN(CCCOc2ccc(-c3nc4ccc(Oc5ccc(Cl)cc5)cc4o3)cc2)CC1` showed an inhibition of 6.6%. For the same compound, the Activity result in the data set on HT-22 is reported as “Non-toxic”.

The compound `OCCN1CCN(CCCOc2ccc(-c3nc4ccc(Oc5ccc(Cl)cc5)cc4o3)cc2)CC1` showed an inhibition in data set [1] of 3.3%. Further, the viability at 18 h, 10 µM in data set [2] turned out to be 3.3%.

Take `CCN(CC)CCCOc1ccc(-c2nc3ccc(Oc4ccc(C(C)(C)C)cc4)cc3o2)cc1`: the inhibition entry in data set [1] was “inactive”. For the same compound, the viability at 18 h, 10 µM in data set [2] is 74.1%.

In the case of `CC(C)(C)OC(=O)N1CCC(Oc2ccc(-c3nc4ccc(Oc5ccc(Cl)cc5)cc4o3)cc2)CC1`, the inhibition entry in data set [1] was “inactive”. Besides, the Activity result in the data set on HT-22 was “Non-toxic”.

Turning to `FC(F)(F)c1ccc(Oc2ccc3nc(-c4ccc(OCCCN5CCOCC5)cc4)oc3c2)cc1`, the inhibition in data set [1] amounted to 32.1%. Also, the Activity entry in the data set on HT-22 was “Non-toxic”.

`CC(C)(C)OC(=O)N[C@H]1CCN(CCCOc2ccc(-c3nc4ccc(Oc5ccc(Cl)cc5)cc4o3)cc2)C1` displayed an inhibition in data set [1] of 16.6%. Also, the viability at 18 h, 10 µM in data set [2] turned out to be 58.2%.

As to `Clc1ccc(Oc2ccc3nc(-c4ccc(OCCCN5CCCC5)cc4)oc3c2)cc1`, the inhibition entry in data set [1] was “inactive”. Besides, the Activity result in the data set on HT-22 is “Non-toxic”.

The compound `CC(C)N1CCC(COc2ccc(-c3nc4ccc(Oc5ccc(Cl)cc5)cc4o3)cc2)CC1` registered an inhibition in data set [1] of 26.2%. Also, the Activity result in the data set with HT-22 was “Non-toxic”.

Regarding `Clc1ccc(Oc2ccc3nc(-c4ccc(OCCCN5CCNCC5)cc4)oc3c2)cc1`, the inhibition in data set [1] is 42.7%. In data set [2], the viability at 18 h, 10 µM was 18.5%.

Regarding `Clc1ccc(Oc2ccc3nc(-c4ccc(OCCN5CCCCC5)cc4)oc3c2)cc1`, the inhibition in data set [1] was found to be 18.5%. The viability at 18 h, 10 µM in data set [2] was 21.4%.

For the compound `N[C@@H]1CCN(CCCOc2ccc(-c3nc4ccc(Oc5ccc(Cl)cc5)cc4o3)cc2)C1`, the inhibition in data set [1] turned out to be 19.6%. Moreover, in the data set with HT-22, the Activity entry is on record as “Non-toxic”.

On to `CC(C)(C)C1CCN(CCCOc2ccc(-c3nc4ccc(Oc5ccc(Cl)cc5)cc4o3)cc2)CC1`, for which the inhibition in data set [1] came to 16.6%. The viability at 18 h, 10 µM in data set [2] came to 32.2%.

`Clc1ccc(Oc2ccc3nc(-c4ccc(OCCCN5CCOCC5)cc4)oc3c2)cc1`: the inhibition entry in data set [1] is “inactive”. Further, the Activity result in the data set on HT-22 is reported as “Non-toxic”.

Turning to `Clc1ccc(Oc2ccc3nc(-c4ccc(OCCN5CCOCC5)cc4)oc3c2)cc1`, the inhibition in data set [1] stood at 25.7%. In addition, the Activity entry in the data set with HT-22 is “Non-toxic”.

As to `Fc1ccc(Oc2ccc3nc(-c4ccc(OCCCN5CCOCC5)cc4)oc3c2)cc1`, the inhibition in data set [1] turned out to be 56.7%. Besides, the Activity result with HT-22 is reported as “Non-toxic”.

For the compound `CC(C)(C)OC(=O)N[C@@H]1CCN(CCCOc2ccc(-c3nc4ccc(Oc5ccc(Cl)cc5)cc4o3)cc2)C1`, the inhibition in data set [1] amounted to 90.2%. The viability at 18 h, 10 µM in data set [2] was determined as 63.2%.

`CC(=O)N1CCC(Oc2ccc(-c3nc4ccc(Oc5ccc(Cl)cc5)cc4o3)cc2)CC1` came in with an inhibition in data set [1] of 20%. In the data set on HT-22, the Activity result is “Non-toxic”.

The compound `CCN(CC)CCCOc1ccc(-c2nc3ccc(Oc4ccc(C(F)(F)F)cc4)cc3o2)cc1` gave an inhibition in data set [1] of 34.9%. Further, the Activity entry in the data set on HT-22 is listed as “Non-toxic”.

The compound `CN1CCC(Oc2ccc(-c3nc4ccc(Oc5ccc(Cl)cc5)cc4o3)cc2)CC1` registered an inhibition in data set [1] of 19.5%. The viability at 18 h, 10 µM in data set [2] was 74.3%.

The compound `FC(F)(F)c1ccc(Oc2ccc3nc(-c4ccc(OCCCN5CCCCC5)cc4)oc3c2)cc1` had an inhibition in data set [1] of 44.3%. Moreover, the viability at 18 h, 10 µM in data set [2] amounted to 93.4%.

`CC(C)(C)c1ccc(Oc2ccc3nc(-c4ccc(OCCCN5CCCCC5)cc4)oc3c2)cc1`: in data set [1], the inhibition entry is “inactive”. Further, the viability at 18 h, 10 µM in data set [2] stood at 49.4%.

Compound `FC(F)(F)c1cccc(Oc2ccc3nc(-c4ccc(OCCCN5CCCCC5)cc4)oc3c2)c1` gave an inhibition in data set [1] of 42.7%. Further, the viability at 18 h, 10 µM in data set [2] was 4.4%.

Compound `Clc1ccc(Oc2ccc3nc(-c4ccc(OCCCN5CCCCC5)cc4)oc3c2)cc1` had an inhibition in data set [1] of 2.2%. Further, the viability at 18 h, 10 µM in data set [2] turned out to be 32.4%.

In data set [1], `Fc1ccc(Oc2ccc3nc(-c4ccc(OCCCN5CCCCC5)cc4)oc3c2)cc1` had an inhibition of 30.3%. The Activity result with HT-22 is recorded as “Non-toxic”.

The compound `CCN1CCC(COc2ccc(-c3nc4ccc(Oc5ccc(Cl)cc5)cc4o3)cc2)CC1` returned an inhibition in data set [1] of 2.1%. For the same compound, the viability at 18 h, 10 µM in data set [2] came out at 4.1%.

For `CC(C)(C)c1ccc(Oc2ccc3nc(-c4ccc(OCCCN5CC[C@@H](N)C5)cc4)oc3c2)cc1`, in data set [1], the inhibition result was “inactive”. Moreover, the viability at 18 h, 10 µM in data set [2] was found to be 12.8%.

The compound `CC(C)(C)c1ccc(Oc2ccc3nc(-c4ccc(OCCCN5CC[C@H](N)C5)cc4)oc3c2)cc1` had an inhibition in data set [1] of 54.7%. Also, the viability at 18 h, 10 µM in data set [2] is 60.3%.

In data set [1], `CCN(CC)CCCOc1ccc(-c2nc3ccc(Oc4ccc(Cl)cc4)cc3o2)cc1` returned an inhibition of 4.9%. Further, the viability at 18 h, 10 µM in data set [2] worked out at 32.1%.

`CC(C)(C)OC(=O)N[C@@H]1CCN(CCCOc2ccc(-c3nc4ccc(Oc5ccc(C(C)(C)C)cc5)cc4o3)cc2)C1` gave an inhibition in data set [1] of 26.8%. For the same compound, in the data set on HT-22, the Activity entry is “Non-toxic”.

With `CC(C)(C)OC(=O)N[C@H]1CCN(CCCOc2ccc(-c3nc4ccc(Oc5ccc(C(C)(C)C)cc5)cc4o3)cc2)C1`, in data set [1], the inhibition was found to be 61.6%. Moreover, the viability at 18 h, 10 µM in data set [2] amounted to 8.2%.

In data set [1], `CCN(CC)CCOc1ccc(-c2nc3ccc(Oc4ccc(Cl)cc4)cc3o2)cc1` registered an inhibition of 33.5%. Moreover, the viability at 18 h, 10 µM in data set [2] was found to be 85.2%.

Compound `CC(C)N1CCC(Oc2ccc(-c3nc4ccc(Oc5ccc(Cl)cc5)cc4o3)cc2)CC1` gave an inhibition in data set [1] of 12.7%. In addition, the viability at 18 h, 10 µM in data set [2] turned out to be 86.5%.

Consider `COC(=O)N1CCN(CCCOc2ccc(-c3nc4ccc(Oc5ccc(Cl)cc5)cc4o3)cc2)CC1`, for which the inhibition entry in data set [1] is “inactive”. The Activity result with HT-22 is “Non-toxic”.

As for `CC(C)(C)c1ccc(Oc2ccc3nc(-c4ccc(OCCCN5CCCC5)cc4)oc3c2)cc1`, in data set [1], the inhibition result was “inactive”. Also, the Activity result with HT-22 is listed as “Non-toxic”.

With `CN1CCN(CCCOc2ccc(-c3nc4ccc(Oc5ccc(Cl)cc5)cc4o3)cc2)CC1`, the inhibition in data set [1] worked out at 24.3%. The viability at 18 h, 10 µM in data set [2] was 69.3%.

In data set [1], `N[C@H]1CCN(CCCOc2ccc(-c3nc4ccc(Oc5ccc(Cl)cc5)cc4o3)cc2)C1` showed an inhibition of 29.9%. In addition, the Activity entry in the data set on HT-22 was “Non-toxic”.

For the compound `CC(C)COC(=O)N1CCN(CCCOc2ccc(-c3nc4ccc(Oc5ccc(Cl)cc5)cc4o3)cc2)CC1`, in data set [1], the inhibition came out at 41.2%. In the data set on HT-22, the Activity result is “Non-toxic”.

`CCN(CC)CCCOc1ccc(-c2nc3ccc(Oc4cccc(C(F)(F)F)c4)cc3o2)cc1` returned an inhibition in data set [1] of 24.1%. For the same compound, the Activity entry in the data set with HT-22 is “Non-toxic”.

On to `FC(F)(F)c1cccc(Oc2ccc3nc(-c4ccc(OCCCN5CCOCC5)cc4)oc3c2)c1`, for which the inhibition entry in data set [1] is “inactive”. In the data set with HT-22, the Activity result is given as “Non-toxic”.

As for `CC(C)(C)OC(=O)N1CCC(COc2ccc(-c3nc4ccc(Oc5ccc(Cl)cc5)cc4o3)cc2)CC1`, the inhibition entry in data set [1] was “inactive”. Moreover, the Activity entry in the data set on HT-22 is reported as “Non-toxic”.

`CC(C)(C)c1ccc(Oc2ccc3nc(-c4ccc(OCCCN5CCOCC5)cc4)oc3c2)cc1`: in data set [1], the inhibition result was “inactive”. Moreover, in the data set on HT-22, the Activity result is reported as “Non-toxic”.

The compound `CCN(CC)CCCOc1ccc(-c2nc3ccc(Oc4ccc(F)cc4)cc3o2)cc1` displayed an inhibition in data set [1] of 5.4%. Besides, the Activity result in the data set on HT-22 is “Non-toxic”.
